From PubChem
Sampled rows, rich in hits. Any-hit rate of the full collection: about 2.7%.
PAFAH1B3 inh = PAFAH1B3 enzyme inhibitors, primary screen, biochemical, fluorescence polarization, human. Platelet-activating factor acetylhydrolase IB subunit alpha1 (Homo sapiens), Q15102. recombinant PAFAH1B3, FP-rhodamine probe. inhibition, % at 3.39 µM. 0.28% of 340,000 active. AID 492972, 2010;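 active = inhibition above the screen-wide average of all tested compounds plus 3 SD, cut at about 25% in these data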;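 also: 0% = enzyme with DMSO only and 100% = wells lacking PAFAH1B3 protein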
Target sequence (Q15102 whole entry, looked up): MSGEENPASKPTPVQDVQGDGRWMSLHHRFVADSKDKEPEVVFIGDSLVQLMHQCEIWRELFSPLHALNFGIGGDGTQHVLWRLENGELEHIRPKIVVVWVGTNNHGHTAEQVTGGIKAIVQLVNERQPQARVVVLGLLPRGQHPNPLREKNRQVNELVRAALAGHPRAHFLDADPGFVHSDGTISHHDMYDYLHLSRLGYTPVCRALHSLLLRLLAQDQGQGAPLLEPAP
pPAFAH inh = pPAFAH enzyme inhibitors, primary screen, biochemical, fluorescence polarization, human; Platelet-activating factor acetylhydrolase (Homo sapiens), Q13093; recombinant pPAFAH, FP-rhodamine probe fluorescence polarization; inhibition, % at 3.39 µM; 1.5% of 330,000 active; AID 463082, 2010;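 active = inhibition above the mean inhibition across the screen plus 3 SD, cut at about 25% in these data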;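 also: inhibitors block binding of the rhodamine activity-based probe so polarization drops; 0% = enzyme with DMSO and 100% = wells lacking pPAFAH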
PAFAH1B2 FP inh = PAFAH1B2 enzyme inhibitors, primary screen, biochemical, fluorescence polarization, human. Platelet-activating factor acetylhydrolase IB subunit alpha2 (Homo sapiens), P68402. inhibition, % at 3.39 µM. recombinant PAFAH1B2, FP-rhodamine activity probe. 1.2% of 340,000 active;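 active = inhibition above the mean of all tested compounds plus 3 SD, cut at about 24% in these data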;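 also: 0% = enzyme with DMSO and 100% = wells lacking PAFAH1B2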
Target sequence (P68402 whole entry, looked up): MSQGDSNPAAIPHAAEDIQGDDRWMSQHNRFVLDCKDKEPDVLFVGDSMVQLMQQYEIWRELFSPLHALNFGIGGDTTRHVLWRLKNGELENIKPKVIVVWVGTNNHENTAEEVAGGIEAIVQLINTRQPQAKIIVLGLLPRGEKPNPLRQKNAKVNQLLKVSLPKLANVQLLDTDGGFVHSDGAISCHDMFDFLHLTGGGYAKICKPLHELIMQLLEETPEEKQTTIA
ARFGAP1 inhibitor = inhibitors of rat ARFGAP1 GAP activity, primary screen, biochemical, fluorescence polarization, GDP tracer; Arfgap1-stimulated ARF1 GTP hydrolysis, GDP FP detection; inhibition, % at 16.5 µM; 0.26% of 360,000 active; AID 651572, 2012;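 active = inhibition above a per-plate limit, mean inhibition of low control wells plus 3 SD, cut at about 25% in these data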;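 also: 0% = DMSO wells with enzyme and 100% = wells lacking Arfgap1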
Target sequence (Q62848 1-136 limits assumed): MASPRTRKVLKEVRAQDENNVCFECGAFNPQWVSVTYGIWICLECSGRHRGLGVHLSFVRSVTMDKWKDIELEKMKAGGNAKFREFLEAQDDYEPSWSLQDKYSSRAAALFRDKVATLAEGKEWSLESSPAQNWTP
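Material – truncated rat Arfgap1 GAP domain · Buffer or medium – HEPES-based buffer, pH 7.5 · Reagent – human ARF1(Δ1-17)-GTP substrate · Dosing – 16.5 µM single point, 1.26% DMSO · Schedule – GTP hydrolysis reaction 2 h at 25 °C · Technique – GDP detection by fluorescence polarization · Benchmarks – No-Arfgap1 wells (100%) versus DMSO full-reaction wells (0%) · Repeats – single replicate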
ASAP1 GAP inh = inhibitors of human ASAP1 ArfGAP activity, primary screen, biochemical, fluorescence polarization | 0.19% of 360,000 active | AID 624377, 2012 | inhibition, % at 16.5 µM | ASAP1-stimulated ARF1 GTP hydrolysis, GDP FP detection; in the data active = inhibition above about 25%;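 also: 0% = vehicle with enzyme and substrate and 100% = no enzyme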
PAFAH2 FP inh = PAFAH2 enzyme inhibitors, primary screen, biochemical, fluorescence polarization, human; Platelet-activating factor acetylhydrolase 2, cytoplasmic (Homo sapiens), Q99487; recombinant PAFAH2, FP-rhodamine activity probe; inhibition, % at 3.39 µM; 0.99% of 340,000 active;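 active = inhibition above the mean over all tested compounds plus 3 SD, cut at about 30% in these data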;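 also: inhibitors block probe labeling of enzyme so polarization drops; 0% = enzyme with DMSO and 100% = wells lacking PAFAH2 protein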
ARFGAP1 inh conf = ARFGAP1 inhibitor hit confirmation, biochemical, fluorescence polarization, triplicate; shares compounds with ARFGAP1 inhibitor; 30% of 890 active; ARFGAP1-stimulated ARF1 GTP hydrolysis, GDP tracer FP; AID 651608, 2012; inhibition, % at 16.5 µM;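 active = average inhibition over triplicates above the hit cutoff set in the earlier primary screen, cut at about 25% in these data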;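 also: 0% = Arfgap1 plus ARF1-GTP with DMSO and 100% = wells lacking Arfgap1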
An asterisk follows results filed as active; / = not tested or not shown.

SMILES	PAFAH1B3 inh	pPAFAH inh	PAFAH1B2 FP inh	ARFGAP1 inhibitor	ASAP1 GAP inh	PAFAH2 FP inh	ARFGAP1 inh conf
CC(=O)Nc1cccc(-c2cc(NC=O)c3ncc(-c4ccc(C(C)=O)cc4)n3c2)c1	/	/	/	25.0*	19.5	/	19.3
CNc1nc(-c2c[nH]c3ccccc23)cs1	5.3	0.7	-1.7	30.8*	10.5	4.9	0.9
CCOc1ccc(/C=N/NC(=O)c2cc3c(OC)cc(OC)cc3[nH]2)cc1OC	22.5	12.4	13.0	26.3*	18.0	0.7	47.3*
COc1cccc2c1SCc1ccccc1C2CC(N)=O (stereo not drawn)	10.2	1.2	2.9	30.6*	20.5	0.3	-3.7
COc1ccc(NC(=O)CN2C(=O)C3CC=CCC3C2=O)cc1Cl (stereo not drawn)	/	/	/	-3.1	-3.4	/	/
C[C@@H]1ON(C)[C@H]2C[C@H]3c4cc(-c5ccc(F)cc5)ccc4CCN3C[C@@H]12	/	/	/	-4.5	2.6	/	/
CC1(CNC(=O)C(=O)NCC2(C)CO2)CO1 (stereo not drawn)	14.4	/	9.2	2.6	9.9	1.2	/
Cc1ccc(S(=O)(=O)N(C)C)cc1NC(=O)COC(=O)C1=COCCO1	3.7	-4.1	0.9	-14.4	3.4	27.1	/
O=C(OCC(=O)N1CCCC1)c1ccc(OC(F)(F)F)cc1	-2.4	1.0	-4.8	25.0*	20.4	4.0	2.0
C=C(C)COc1ccc(-c2[nH]ncc2-c2ccc(OC)cc2)c(O)c1	6.3	18.5	4.3	26.1*	-3.2	2.2	7.4
O=C(Cc1ccccc1)NC1(O)C(=O)c2ccccc2C1=O	/	-4.4	/	27.3*	13.7	/	9.3
CC(=O)Nc1ccc(NC(=S)NC(=O)/C=C/c2ccc(Cl)cc2)cc1	-2.4	-5.3	3.9	0.5	-8.8	0.8	/
C[C@H](CO)N1C[C@H](C)[C@@H](CN(C)C(=O)Nc2cccc(Oc3ccccn3)c2)OCc2cn(nn2)CCCC1=O	/	/	/	4.9	-11.6	/	/
Cc1ccc(C(=O)OCC(=O)Nc2sc3c(c2C#N)CCCCC3)cc1NC(=O)c1ccco1	-10.8	0.4	-8.9	5.3	-3.5	-7.6	/
CC1(c2cc(F)ccc2F)NC(=O)N(CC(=O)Nc2cccc(S(=O)(=O)N3CCCC3)c2)C1=O (stereo not drawn)	10.2	-0.6	9.6	-8.6	-8.5	-3.5	/
COC(=O)[C@]12C[C@H](CC(=O)N3CCN(C(=O)c4ccco4)CC3)C(=O)N(CCC3=CCCCC3)C1=C[C@H](COCc1ccccc1)O[C@@H]2C	/	/	/	-5.0	-9.3	/	/
O=P(OC1CCS(=O)(=O)C1)(c1ccccc1)c1ccccc1 (stereo not drawn)	10.9	-0.2	6.0	26.6*	3.2	6.1	-0.6
COc1ccc2nc(/C=N/NC(=O)[C@H](CCSC)NC(=O)OC(C)(C)C)ccc2c1	3.5	3.9	-6.1	26.7*	10.7	4.4	1.1
Cc1oc2ccc(OCc3cccc(Cl)c3)cc2c1C(=O)O	-7.6	/	9.2	-2.1	1.6	1.2	/
Cc1ccc(C)c(NC(=O)COC(=O)c2ccc(S(=O)(=O)N3CCCCC3)cc2)c1	4.8	-5.2	0.5	-8.2	2.9	2.5	/
COc1ccc(N/N=C/c2c(C(=O)O)ccc3ccccc23)cc1	13.8	18.9	6.5	26.2*	11.3	11.5	31.4*
COc1cccc(/C=C2/C(=O)NN(c3ccccc3)C2=O)c1	1.4	/	-0.7	10.0	-0.6	24.7	/
Cc1nc(N2CCOCC2)c2cc(-c3ccccc3)sc2n1	-1.5	3.6	5.3	-6.1	-2.2	0.2	/
C/C(=N\NC(=S)NCc1ccccc1)c1cccs1	10.8	13.2	3.0	30.2*	-16.9	-0.1	1.5
Cc1noc(C)c1C(=O)Nc1cccc(S(=O)(=O)N2CCOCC2)c1	1.9	0.5	1.9	15.7	4.9	-7.2	/
SMILES	PAFAH1B3 inh	pPAFAH inh	PAFAH1B2 FP inh	ARFGAP1 inhibitor	ASAP1 GAP inh	PAFAH2 FP inh	ARFGAP1 inh conf
O=C(Cc1c[nH]c2ccccc12)Nc1ccc(Nc2cccnc2)c(-c2ccc(OC(F)(F)F)cc2)c1	/	/	/	26.5*	4.2	/	9.7
Cc1ccc2sc(-c3ccc(NC(=O)c4cc(-n5cnnc5)ccc4Cl)cc3)nc2c1	-27.4	-5.4	-12.8	27.7*	14.7	-26.7	17.8
COc1ccc(NC(=O)Cn2nnc(C(=O)Nc3ccc(F)c(Cl)c3)c2N)cc1	-0.8	-2.8	-3.1	27.3*	10.9	-14.1	35.9*
Cc1ccc(S(=O)(=O)N(C)c2ccc(OC(C)C(=O)N3CCCC3)cc2)cc1C (stereo not drawn)	4.6	-3.1	4.5	3.1	2.0	10.7	/
CC12CCC(=O)N1C(C(=O)NCCN1C(=O)S/C(=C\c3ccc(OC(F)F)cc3)C1=O)CS2 (stereo not drawn)	-3.8	-4.1	4.2	24.6*	-1.5	-4.1	4.6
Cc1[nH]n(-c2ccccc2)c(=O)c1/C=N/NC(=O)c1ccc(O)cc1O	18.3	11.4	12.0	/	/	-0.9	/
COc1[nH]c2ccc(F)cc2c1C(=O)OCC1CCN(CCNS(C)(=O)=O)CC1	7.5	2.3	4.7	27.5*	-12.3	-2.7	2.4
COc1ccccc1CC(=O)NC1CCCc2ccccc21 (stereo not drawn)	-0.7	1.9	3.5	-5.8	2.5	-0.9	/
CCN(CC)CCOC(=O)c1ccc(N/C=C(/C#N)c2nc(-c3ccc4c(c3)OCO4)cs2)cc1	-5.2	18.5	0.1	31.8*	8.3	8.0	72.8*
O=C(Nc1nnc(Cc2ccc([N+](=O)[O-])cc2)s1)Nc1ccccc1F	-2.9	3.3	-5.9	60.2*	-2.9	-6.6	19.0
CNC(C)C#Cc1ccc2sc3cccc(OC)c3c(=O)c2c1 (stereo not drawn)	9.1	-2.6	2.1	28.4*	21.5	7.8	6.2
Cc1cc(CNC[C@H]2O[C@@H](n3cnc4c(N)ncnc43)[C@H](O)[C@@H]2O)no1	/	/	/	-9.3	-10.0	/	/
CCOc1ccc(C(=O)N(CN2CCCC2=O)c2cccc(Cl)c2)cc1	9.2	-0.4	1.2	37.5*	-6.7	0.1	-1.1
CCOc1ccc2nc(NC(=O)Cn3cnc4c3c(=O)n(C)c(=O)n4C)sc2c1	4.0	-6.0	6.0	26.8*	11.6	-5.2	7.5
O=S(=O)(c1cccs1)N1CCCc2nc(-c3ccc(F)cc3)ccc21	/	/	/	-2.4	-9.8	/	/
